Source: article PMC11025564 (The journal of physical chemistry. B, 2018)

Tested on: integrin αIIbβ3 TM complex
Type: binding, Human
Conditions: ITC, 28 °C, same bicelles
How it was run: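 β3 TM peptide (10 μM in cell) titrated with αIIb TM peptide in 10 s injections until saturation. Medium: 43 mM DHPC, 17 mM POPC, 25 mM sodium phosphate, pH 7.4, with 9 mM free DHPC. Heats of dilution of both peptides were subtracted. ΔH° and mole-fraction K_XY were fitted with 1:1 stoichiometry fixed. Peptide amounts were set by UV absorbance.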

Substance: αIIb + β3: Human integrin αIIb(A958-P998) and β3(P685-F727) TM peptides incorporating β3(C687S), recombinantly produced; wild-type pair
- ΔG° (ΔG° = −RT ln KXY): -4.84 ± 0.01 kcal/mol
- TΔS° (ΔS° = (ΔH° − ΔG°)/T): -11.1 ± 0.1 kcal/mol
